Measured values from different studies.
Protocols differ between the studies behind these lines.

SMILES	test	test system	setting	quantity	result
N#C[C@@]1(c2ccc3c(N)ncnn23)O[C@H](CO)[C@@H](O)[C@H]1O	–	dog, plasma	intravenous, 2 mg/kg	MRT(0-inf)	3.93 h
C[C@]12CCCN1CC1=NNC(=O)c3cc(F)cc4[nH]c2c1c34	–	male Sprague-Dawley rat, brain	intravenous, 1 mg/kg	unbound tissue/plasma ratio	0.134
C=C1C[C@H](O)[C@H](Br)C(C)(C)[C@@]12CCC(C)=C(Cl)C2	general toxicity	female CD-1 mouse	intraperitoneal, single dose	MTD	65 mg/kg
CC[C@H](C)[C@H](NC(=O)[C@H](CO)NC(=O)[C@H](CCCNC(=N)N)NC(C)=O)C(=O)N[C@H]1CSSC[C@@H](C(=O)N[C@H](C(N)=O)[C@@H](C)O)NC(=O)[C@H](CCCNC(=N)N)NC(=O)[C@H](Cc2c[nH]cn2)NC(=O)[C@H](C)NC(=O)CNC(=O)[C@H](Cc2c[nH]c3ccccc23)NC(=O)[C@H](CC(=O)O)NC(=O)[C@H](CCC(N)=O)NC(=O)[C@H](Cc2cn(C)c3ccccc23)NC(=O)[C@H](C(C)C)NC1=O	absorbance	water	–	thermodynamic solubility	> 500 µM
CC[C@@H]1CN(C(=O)NCC(F)(F)F)C[C@@H]1c1cnc2cnc3[nH]ccc3n12	–	beagle dog, plasma	oral, 1 mg/kg, single dose	MRT(0-inf)	11.6 h
CC[C@H](C)[C@H](NC(=O)[C@H](Cc1ccccc1)NC(=O)[C@H](Cc1ccc(O)cc1)NC(=O)[C@@H]1CCCN1C(=O)[C@@H](N)Cc1ccc(O)cc1)C(=O)N[C@H](CCCCN)C(=O)N[C@@H](CC(C)C)C(=O)NCC(=O)N[C@H](CCCCN)C(=O)NCC(=O)N[C@@H](CCC(=O)O)C(=O)N[C@H](C(=O)N[C@@H](CC(N)=O)C(=O)N[C@@H](CC(C)C)[C@@H](O)CC(=O)N[C@H](C(=O)N[C@@H](C)C(=O)N[C@@H](CCC(=O)O)C(=O)N1CCC[C@@H]1C(=O)N[C@@H](CCCCNC(=O)CCC(=O)O[C@H]1CC[C@@]2(C)C(=CC[C@H]3[C@@H]4CC[C@H]([C@H](C)CCCC(C)C)[C@@]4(C)CC[C@@H]32)C1)C(N)=O)C(C)C)C(C)C	–	aqueous buffer	pH 6.5	thermodynamic solubility	55 µg/mL
CCn1c(=O)c(-c2cc(NC(=O)Nc3ccccc3)c(F)cc2Br)cc2cnc(NC)cc21	–	beagle dog, plasma	oral, 5 mg/kg, single dose	Tmax	2.25 h
CC[C@H](C)[C@H](NC(=O)[C@H](Cc1ccccc1)NC(=O)[C@H](Cc1ccc(O)cc1)NC(=O)[C@@H]1CCCN1C(=O)[C@@H](N)Cc1ccc(O)cc1)C(=O)N1CCC[C@H]1C(=O)N[C@@H](CC(C)C)C(=O)NCC(=O)N[C@H](CCCCN)C(=O)NCC(=O)N[C@@H](CCC(=O)O)C(=O)N[C@H](C(=O)N[C@@H](CC(N)=O)C(=O)N[C@@H](CC(C)C)[C@@H](O)CC(=O)N[C@H](C(=O)N[C@@H](C)C(=O)N[C@@H](CCC(=O)O)C(=O)N1CCC[C@@H]1C(=O)N[C@@H](CCCCNC(=O)CCC(=O)O[C@H]1CC[C@@]2(C)C(=CC[C@H]3[C@@H]4CC[C@H]([C@H](C)CCCC(C)C)[C@@]4(C)CC[C@@H]32)C1)C(N)=O)C(C)C)C(C)C	–	aqueous buffer	pH 6.5	thermodynamic solubility	11 µg/mL
Cc1cc(Nc2ccc(S(F)(F)(F)(F)F)cc2)n2nc(C(C)(F)F)nc2n1	general toxicity	mouse	oral, multiple doses	MTD	> 200 mg/kg
